As a reminder, the GI50 is the concentration giving 50% growth inhibition. Low readings indicate greater sensitivity of the cells, high ones lower sensitivity of the cells. As a reminder, the inhibition is the relative decrease from the control value, in per cent. By IC50 is commonly meant the midpoint of a concentration-inhibition curve. A higher IC50 goes with weaker potency in that assay.

Molecules are shown by their SMILES. The source made the active and inactive calls. The rule behind the calls is not given here.

The source of these data is ChEMBL document CHEMBL1240420, “Synthesis and biological evaluation of cinnamido linked pyrrolo[2,1-c][1,4]benzodiazepines as antimitotic agents” (Eur J Med Chem, 2010).

One assay relates to COLO 205. Nature of the assay: Cytotoxicity against human COLO205 cells after 48 hrs by SRB assay. The assay is classed as functional. The conditions noted are these: COLO 205, 48 h. The gist of the method:
(§1)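 Cells were grown in RPMI 1640 with 10% FBS and 2 mM L-glutamine, plated 24 h before dosing, then given continuous 48 h exposure at 0.1, 1, 10 and 100 µM in triplicate wells. Cells were fixed with cold TCA (10% final, 60 min, 4 °C), stained with 0.4% SRB in 1% acetic acid for 20 min, eluted with 10 mM Tris base, and read at 540/690 nm. GI50 was taken from [(Ti−Tz)/(C−Tz)]×100 = 50; three determinations were averaged.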
(In general: The SRB assay estimates cell density from bound dye.)

Another assay has as its target Tubulin (Homo sapiens) (UniProt P68371+Q9H4B7+P0DPH7+P68366+Q13509+Q71U36+P04350+Q3ZCM7+P07437+P68363+Q9BQE3+Q6PEY2+Q13885+Q9BVA1+Q9BUF5). Nature of the assay: Inhibition of tubulin polymerization in human MCF7 cells at 2.5 uM by immunohistochemistry. The assay is classed as cell-based. The method in brief:
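MCF7 cells on glass cover slips exposed 48 h to 2.5 µM. Fixed with 3% paraformaldehyde/0.02% glutaraldehyde, permeabilized in −20 °C methanol, blocked with 1% BSA. Stained with mouse monoclonal anti-tubulin plus FITC secondary, then confocal imaging of microtubule network integrity. Nocodazole and taxol (2.5 µM) run as controls; untreated cells as baseline.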

Assay [1] can be described thus: Inhibition of bovine tubulin after 3 hrs. Details: species or system Bos taurus. The method in brief:
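Bovine brain tubulin purified by three polymerization/depolymerization cycles. A340 read every 2 min for 3 h at 37 °C, nocodazole as control. IC50 taken as the concentration halving assembly versus control.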

The next assay has as its system KB. Nature of the assay: Cytotoxicity against human KB cells after 48 hrs by SRB assay. Type of assay: functional. The gist of the method:
as §1

The test system of a further assay is A549. As to the kind of experiment: Cytotoxicity against human A549 cells after 48 hrs by SRB assay. The assay is classed as functional. The conditions noted are these: A549, 48 h. The gist of the method:
as §1

For another assay, the species on record is Bos taurus. Nature of the assay: Inhibition of bovine tubulin at 2.5 uM after 3 hrs relative to control.
The nature of assay [2]: Cytotoxicity against human DWD cells after 48 hrs by SRB assay. The assay is classed as functional. The gist of the method: as §1
The subject of another assay is SiHa. As to the kind of experiment: Cytotoxicity against human SiHa cells after 48 hrs by SRB assay. Type of assay: functional. The method in brief:
(§2)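 Cells grown in RPMI 1640 with 10% FBS and 2 mM L-glutamine, plated and left 24 h at 37 °C/5% CO2, then exposed continuously for 48 h to 0.1, 1, 10 and 100 µM in triplicate wells. Fixed with cold TCA (10% final), stained with 0.4% SRB, eluted with 10 mM Tris base, read at 540 nm (690 nm reference). GI50 from [(Ti−Tz)/(C−Tz)]×100 = 50; mean of three determinations.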

For the next assay, the system named is A2780. As to the kind of experiment: Cytotoxicity against human A2780 cells after 48 hrs by SRB assay. Type of assay: functional. The conditions noted are these: A2780, 48 h. The gist of the method:
as §1

Assay [3] relates to MCF7. As to the kind of experiment: Cytotoxicity against human MCF7 cells after 48 hrs by SRB assay. Type of assay: functional. The conditions noted are these: MCF7, 48 h. The method in brief: as §1
Another assay has as its system HOP-62. Nature of the assay: Cytotoxicity against human HOP62 cells after 48 hrs by SRB assay. Type of assay: functional. The conditions noted are these: HOP-62, 48 h. The gist of the method:
as §1

The next assay deals with ZR-75-1. As to the kind of experiment: Cytotoxicity against human ZR-75-1 cells after 48 hrs by SRB assay. The assay is classed as functional. The conditions noted are these: ZR-75-1, 48 h. The method in brief: as §2
Another assay has as its system PC-3. Nature of the assay: Cytotoxicity against human PC3 cells after 48 hrs by SRB assay. Type of assay: functional. The conditions noted are these: PC-3, 48 h. The gist of the method: as §1
For assay [4], the system named is MCF7. Nature of the assay: Induction of apoptosis in human MCF7 cells assessed as nuclear condensation at 2 uM after 48 hrs by fluorescence microscopy. The assay is classed as functional, cell-based. The method in brief:
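MCF7 cells on cover slips in 6-well plates treated 48 h at 1–3 µM. Nocodazole and podophyllotoxin (1 µM) served as controls. Fixed in 3% paraformaldehyde/0.02% glutaraldehyde, stained with Hoechst (5 µM, 30 min), washed in PBS and imaged by fluorescence microscopy with DAPI filters. Five fields of view examined.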

Assay [5] in a line: Cytotoxicity against human GURAV cells after 48 hrs by SRB assay. The assay is classed as functional. The gist of the method:
as §1

Assay [6] has as its system MCF7. As to the kind of experiment: Cell cycle arrest in human MCF7 cells assessed as accumulation at G0 phase after 48 hrs using FITC/propidium iodide staining by flow cytometry. The assay is classed as functional, cell-based. The method in brief: (§3)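 MCF7 cells in 6-well plates were exposed for 48 h, harvested with trypsin–EDTA, and fixed in ice-cold 70% ethanol at 4 °C for 30 min. They were then stained with a propidium iodide solution containing trisodium citrate and Triton X-100 for 30 min in the dark. DNA content was read by flow cytometry on 20,000 events, and cells were scored by cell-cycle phase from histograms.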
For orientation: A flow cytometer gives signals particle by particle.

The test system of assay [7] is MCF7. As to the kind of experiment: Cell cycle arrest in human MCF7 cells assessed as accumulation at G2/M phase after 48 hrs using FITC/propidium iodide staining by flow cytometry. The assay is classed as functional, cell-based. The gist of the method:
as §3

Regarding `COc1cc(/C=C/C(=O)N2CCN(C(=O)/C=C/c3ccc(OCCCCOc4cc5c(cc4OC)C(=O)N4CCC[C@H]4C=N5)c(OC)c3)CC2)ccc1OCCCCOc1cc2c(cc1OC)C(=O)N1CCC[C@H]1C=N2`, the GI50 was 150 nM in the assay on COLO 205; under 100 nM with KB; under 100 nM in the assay on A549; 120 nM in assay [2]; under 100 nM in the assay with SiHa; under 100 nM in the assay on A2780. Further, the 50% growth inhibitory concentration (GI50) in the assay with MCF7 [3] is 150 nM; in the assay with HOP-62, under 100 nM; with ZR-75-1 it was 150 nM; with PC-3, 160 nM; in assay [5], under 100 nM. In addition, the inhibition result on Tubulin (Homo sapiens) was “Active”. In assay [1], this compound showed an IC50 of 27900 nM. Also, the inhibition in the assay filed under Bos taurus amounted to 40%. The outcome with MCF7 [4], with MCF7 [6] and in the assay with MCF7 [7] was Active.
As to `COc1cc(/C=C/C(=O)N2CCOCC2)ccc1OCCCCOc1cc2c(cc1OC)C(=O)N1CCC[C@H]1C=N2`, the GI50 in the assay on COLO 205 was 120 nM; in the assay on KB it was 130 nM; with A549, 110 nM; in [2], under 100 nM; with SiHa, 140 nM; with A2780, 120 nM. Moreover, the 50% growth inhibitory concentration (GI50) in the assay on MCF7 [3] turned out to be 140 nM; in the assay with HOP-62, 160 nM; in the assay with ZR-75-1 it was 150 nM; with PC-3, 140 nM; in assay [5] it was 130 nM. Further, the inhibition entry at Tubulin (Homo sapiens) was “Active”. The compound also gave a half-maximal inhibitory concentration (IC50) in assay [1] of 16400 nM. In the assay listed under Bos taurus, the inhibition is 40%. In addition, the outcome with MCF7 [4], with MCF7 [6] and with MCF7 [7] was Active.
